Results taken from ChEMBL document CHEMBL2040727, “Substituted thiazoles VI. Synthesis and antitumor activity of new 2-acetamido- and 2 or 3-propanamido-thiazole analogs” (2012).

Tested on: OVCAR-5
Assay: Growth inhibition of human OVCAR5 cells at 10 uM after 48 hrs by coulter counter analysis
Type: functional
Conditions: OVCAR-5, 48 h, read-out: GI
Method in brief: (§1)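 Single-dose NCI 60-line panel screen of test compounds. Cells grown in RPMI 1640 with 10% FBS. Compounds dissolved in DMSO, then diluted in phosphate buffer saline (final DMSO below 1%). Wells run in duplicate at 6 × 10⁴ cells/ml. Controls held PBS and DMSO at matching dilutions. Incubation 48 h at 37 °C under humidified 5% CO2. Cells diluted tenfold in saline and counted by Coulter counter. Percent growth inhibition taken from mean-graph of treated-cell growth.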

SMILES | inhibition of growth at 10 µM
CC(C(=O)Nc1nccs1)N1CCN(C)CC1 (stereo unspecified) | < 10%

Tested on: MCF7
Assay: Growth inhibition of human MCF7 cells at 10 uM after 48 hrs by coulter counter analysis
Type: functional
Conditions: MCF7, 48 h, read-out: GI
Method in brief: as §1

SMILES | inhibition of growth at 10 µM
CC(C(=O)Nc1nccs1)N1CCN(C)CC1 (stereo unspecified) | < 10%

Tested on: SR
Assay: Growth inhibition of human SR cells at 10 uM after 48 hrs by coulter counter analysis
Type: functional
Conditions: read-out: GI
Method in brief: (§2)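 Single-dose screen in the NCI 60 cell line panel. Cells grown in RPMI 1640 with 10% FBS. Compounds dissolved in DMSO and diluted in phosphate buffered saline, final DMSO under 1%. Duplicate wells seeded from culture at 6 × 10⁴ cells/ml. Incubated 48 h at 37 °C, humidified, 5% CO2. Cells diluted tenfold in saline and Coulter-counted. Percent growth inhibition computed against PBS/DMSO controls.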

SMILES | inhibition of growth at 10 µM
CC(C(=O)Nc1nccs1)N1CCN(C)CC1 (stereo unspecified) | < 10%

Tested on: UACC-62
Assay: Growth inhibition of human UACC62 cells at 10 uM after 48 hrs by coulter counter analysis
Type: functional
Conditions: UACC-62, 48 h, read-out: GI
Method in brief: as §2

SMILES | inhibition of growth at 10 µM
CC(C(=O)Nc1nccs1)N1CCN(C)CC1 (stereo unspecified) | < 10%

Tested on: SF-295
Assay: Growth inhibition of human SF295 cells at 10 uM after 48 hrs by coulter counter analysis
Type: functional
Conditions: SF-295, 48 h, read-out: GI
Method in brief: as §1

SMILES | inhibition of growth at 10 µM
CC(C(=O)Nc1nccs1)N1CCN(C)CC1 (stereo unspecified) | < 10%

Tested on: HOP-92
Assay: Growth inhibition of human HOP92 cells at 10 uM after 48 hrs by coulter counter analysis
Type: functional
Conditions: HOP-92, 48 h, read-out: GI
Method in brief: as §1

SMILES | inhibition of growth at 10 µM
CC(C(=O)Nc1nccs1)N1CCN(C)CC1 (stereo unspecified) | < 10%

Tested on: M14
Assay: Growth inhibition of human M14 cells at 10 uM after 48 hrs by coulter counter analysis
Type: functional
Conditions: M14, 48 h, read-out: GI
Method in brief: as §1

SMILES | inhibition of growth at 10 µM
CC(C(=O)Nc1nccs1)N1CCN(C)CC1 (stereo unspecified) | < 10%

Tested on: T47D
Assay: Growth inhibition of human T47D cells at 10 uM after 48 hrs by coulter counter analysis
Type: functional
Conditions: read-out: GI
Method in brief: as §2

SMILES | inhibition of growth at 10 µM
CC(C(=O)Nc1nccs1)N1CCN(C)CC1 (stereo unspecified) | < 10%

Tested on: NCI-H322M
Assay: Growth inhibition of human NCI-H322M cells at 10 uM after 48 hrs by coulter counter analysis
Type: functional
Conditions: read-out: GI
Method in brief: as §1

SMILES | inhibition of growth at 10 µM
CC(C(=O)Nc1nccs1)N1CCN(C)CC1 (stereo unspecified) | < 10%

Tested on: BT-549
Assay: Growth inhibition of human BT549 cells at 10 uM after 48 hrs by coulter counter analysis
Type: functional
Conditions: BT-549, 48 h, read-out: GI
Method in brief: as §1

SMILES | inhibition of growth at 10 µM
CC(C(=O)Nc1nccs1)N1CCN(C)CC1 (stereo unspecified) | < 10%

Tested on: NCI-H522
Assay: Growth inhibition of human NCI-H522 cells at 10 uM after 48 hrs by coulter counter analysis
Type: functional
Conditions: NCI-H522, 48 h, read-out: GI
Method in brief: as §1

SMILES | inhibition of growth at 10 µM
CC(C(=O)Nc1nccs1)N1CCN(C)CC1 (stereo unspecified) | < 10%

Tested on: NCI-H226
Assay: Growth inhibition of human NCI-H226 cells at 10 uM after 48 hrs by coulter counter analysis
Type: functional
Conditions: NCI-H226, 48 h, read-out: GI
Method in brief: as §1

SMILES | inhibition of growth at 10 µM
CC(C(=O)Nc1nccs1)N1CCN(C)CC1 (stereo unspecified) | < 10%

Tested on: UO-31
Assay: Growth inhibition of human UO31 cells at 10 uM after 48 hrs by coulter counter analysis
Type: functional
Conditions: UO-31, 48 h, read-out: GI
Method in brief: as §2

SMILES | inhibition of growth at 10 µM
CC(C(=O)Nc1nccs1)N1CCN(C)CC1 (stereo unspecified) | 19.4%

Tested on: MDA-MB-468
Assay: Growth inhibition of human MDA-MB-468 cells at 10 uM after 48 hrs by coulter counter analysis
Type: functional
Conditions: MDA-MB-468, 48 h, read-out: GI
Method in brief: as §1

SMILES | inhibition of growth at 10 µM
CC(C(=O)Nc1nccs1)N1CCN(C)CC1 (stereo unspecified) | < 10%

Tested on: OVCAR-4
Assay: Growth inhibition of human OVCAR4 cells at 10 uM after 48 hrs by coulter counter analysis
Type: functional
Conditions: OVCAR-4, 48 h, read-out: GI
Method in brief: as §1

SMILES | inhibition of growth at 10 µM
CC(C(=O)Nc1nccs1)N1CCN(C)CC1 (stereo unspecified) | < 10%

Tested on: SN12C
Assay: Growth inhibition of human SN12C cells at 10 uM after 48 hrs by coulter counter analysis
Type: functional
Conditions: read-out: GI
Method in brief: as §1

SMILES | inhibition of growth at 10 µM
CC(C(=O)Nc1nccs1)N1CCN(C)CC1 (stereo unspecified) | < 10%

Tested on: MDA-MB-231
Assay: Growth inhibition of human MDA-MB-231 cells at 10 uM after 48 hrs by coulter counter analysis
Type: functional
Conditions: MDA-MB-231, 48 h, read-out: GI
Method in brief: as §1

SMILES | inhibition of growth at 10 µM
CC(C(=O)Nc1nccs1)N1CCN(C)CC1 (stereo unspecified) | < 10%

Tested on: OVCAR-8
Assay: Growth inhibition of human OVCAR8 cells at 10 uM after 48 hrs by coulter counter analysis
Type: functional
Conditions: OVCAR-8, 48 h, read-out: GI
Method in brief: as §1

SMILES | inhibition of growth at 10 µM
CC(C(=O)Nc1nccs1)N1CCN(C)CC1 (stereo unspecified) | < 10%

Tested on: OVCAR-3
Assay: Growth inhibition of human OVCAR3 cells at 10 uM after 48 hrs by coulter counter analysis
Type: functional
Conditions: OVCAR-3, 48 h, read-out: GI
Method in brief: as §1

SMILES | inhibition of growth at 10 µM
CC(C(=O)Nc1nccs1)N1CCN(C)CC1 (stereo unspecified) | < 10%

Tested on: not listed separately
Assay: Growth inhibition of human NCI-ADR-RES cells at 10 uM after 48 hrs by coulter counter analysis
Type: functional
Conditions: read-out: GI
Method in brief: as §1

SMILES | inhibition of growth at 10 µM
CC(C(=O)Nc1nccs1)N1CCN(C)CC1 (stereo unspecified) | < 10%

Tested on: Malme-3M
Assay: Growth inhibition of human MALME-3M cells at 10 uM after 48 hrs by coulter counter analysis
Type: functional
Conditions: read-out: GI
Method in brief: as §1

SMILES | inhibition of growth at 10 µM
CC(C(=O)Nc1nccs1)N1CCN(C)CC1 (stereo unspecified) | < 10%

Tested on: COLO 205
Assay: Growth inhibition of human COLO205 cells at 10 uM after 48 hrs by coulter counter analysis
Type: functional
Conditions: COLO 205, 48 h, read-out: GI
Method in brief: as §1

SMILES | inhibition of growth at 10 µM
CC(C(=O)Nc1nccs1)N1CCN(C)CC1 (stereo unspecified) | < 10%

Tested on: IGROV-1
Assay: Growth inhibition of human IGROV1 cells at 10 uM after 48 hrs by coulter counter analysis
Type: functional
Conditions: IGROV-1, 48 h, read-out: GI
Method in brief: as §1

SMILES | inhibition of growth at 10 µM
CC(C(=O)Nc1nccs1)N1CCN(C)CC1 (stereo unspecified) | < 10%

Tested on: KM12
Assay: Growth inhibition of human KM12 cells at 10 uM after 48 hrs by coulter counter analysis
Type: functional
Conditions: KM12, 48 h, read-out: GI
Method in brief: as §1

SMILES | inhibition of growth at 10 µM
CC(C(=O)Nc1nccs1)N1CCN(C)CC1 (stereo unspecified) | < 10%

Tested on: LOX IMVI
Assay: Growth inhibition of human LOXIMVI cells at 10 uM after 48 hrs by coulter counter analysis
Type: functional
Conditions: read-out: GI
Method in brief: as §1

SMILES | inhibition of growth at 10 µM
CC(C(=O)Nc1nccs1)N1CCN(C)CC1 (stereo unspecified) | < 10%

Tested on: RPMI-8226
Assay: Growth inhibition of human RPMI8226 cells at 10 uM after 48 hrs by coulter counter analysis
Type: functional
Conditions: RPMI-8226, 48 h, read-out: GI
Method in brief: as §1

SMILES | inhibition of growth at 10 µM
CC(C(=O)Nc1nccs1)N1CCN(C)CC1 (stereo unspecified) | < 10%

Tested on: SK-MEL-5
Assay: Growth inhibition of human SK-MEL-5 cells at 10 uM after 48 hrs by coulter counter analysis
Type: functional
Conditions: SK-MEL-5, 48 h, read-out: GI
Method in brief: as §1

SMILES | inhibition of growth at 10 µM
CC(C(=O)Nc1nccs1)N1CCN(C)CC1 (stereo unspecified) | < 10%

Tested on: MDA-MB-435
Assay: Growth inhibition of human MDA-MB-435 cells at 10 uM after 48 hrs by coulter counter analysis
Type: functional
Conditions: MDA-MB-435, 48 h, read-out: GI
Method in brief: as §1

SMILES | inhibition of growth at 10 µM
CC(C(=O)Nc1nccs1)N1CCN(C)CC1 (stereo unspecified) | < 10%

Tested on: SK-MEL-2
Assay: Growth inhibition of human SK-MEL-2 cells at 10 uM after 48 hrs by coulter counter analysis
Type: functional
Conditions: SK-MEL-2, 48 h, read-out: GI
Method in brief: as §1

SMILES | inhibition of growth at 10 µM
CC(C(=O)Nc1nccs1)N1CCN(C)CC1 (stereo unspecified) | < 10%

Tested on: ACHN
Assay: Growth inhibition of human ACHN cells at 10 uM after 48 hrs by coulter counter analysis
Type: functional
Conditions: read-out: GI
Method in brief: as §1

SMILES | inhibition of growth at 10 µM
CC(C(=O)Nc1nccs1)N1CCN(C)CC1 (stereo unspecified) | < 10%

Tested on: SF-268
Assay: Growth inhibition of human SF268 cells at 10 uM after 48 hrs by coulter counter analysis
Type: functional
Conditions: SF-268, 48 h, read-out: GI
Method in brief: as §1

SMILES | inhibition of growth at 10 µM
CC(C(=O)Nc1nccs1)N1CCN(C)CC1 (stereo unspecified) | < 10%

Tested on: SF-539
Assay: Growth inhibition of human SF539 cells at 10 uM after 48 hrs by coulter counter analysis
Type: functional
Conditions: SF-539, 48 h, read-out: GI
Method in brief: as §1

SMILES | inhibition of growth at 10 µM
CC(C(=O)Nc1nccs1)N1CCN(C)CC1 (stereo unspecified) | < 10%

Tested on: HCT-15
Assay: Growth inhibition of human HCT15 cells at 10 uM after 48 hrs by coulter counter analysis
Type: functional
Conditions: HCT-15, 48 h, read-out: GI
Method in brief: as §1

SMILES | inhibition of growth at 10 µM
CC(C(=O)Nc1nccs1)N1CCN(C)CC1 (stereo unspecified) | < 10%

Tested on: HCC 2998
Assay: Growth inhibition of human HCC2998 cells at 10 uM after 48 hrs by coulter counter analysis
Type: functional
Conditions: HCC 2998, 48 h, read-out: GI
Method in brief: as §1

SMILES | inhibition of growth at 10 µM
CC(C(=O)Nc1nccs1)N1CCN(C)CC1 (stereo unspecified) | < 10%

Tested on: not listed separately
Assay: Growth inhibition of human Hs 578T cells at 10 uM after 48 hrs by coulter counter analysis
Type: functional
Conditions: read-out: GI
Method in brief: as §1

SMILES | inhibition of growth at 10 µM
CC(C(=O)Nc1nccs1)N1CCN(C)CC1 (stereo unspecified) | < 10%

Tested on: SW-620
Assay: Growth inhibition of human SW620 cells at 10 uM after 48 hrs by coulter counter analysis
Type: functional
Conditions: SW-620, 48 h, read-out: GI
Method in brief: as §2

SMILES | inhibition of growth at 10 µM
CC(C(=O)Nc1nccs1)N1CCN(C)CC1 (stereo unspecified) | < 10%
